Columns and labels:
[1] = test system: Phosphatidylinositol 4,5-bisphosphate 3-kinase catalytic subunit alpha isoform (Homo sapiens), P42336 [H1047R]; experiment: Inhibition of PI3Kalpha H1047R mutant in human HCT116 cells assessed as inhibition of Akt phosphorylation at S473 residue relative to DMSO; format: cell-based; conditions: HCT-116
How it was run: (§1)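 AKT activation was read as pAKT on immunoblots of lysates from compound-treated HCT116-WT and HCT116-MUT cells, tested at a single concentration. Lysate protein was measured by the […]. Blots were blocked in 5% milk/TBST, probed with primary antibody (1:1000) and HRP secondary (1:1000), and developed by ECL. Band areas were quantified relative to DMSO.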

[2] = biological target: Phosphatidylinositol 4,5-bisphosphate 3-kinase catalytic subunit alpha isoform (Homo sapiens) (UniProt P42336); experiment: Inhibition of PI3Kalpha in human HCT116 cells assessed as inhibition of Akt phosphorylation at S473 residue relative to DMSO; format: cell-based; conditions: HCT-116; how it was run: as §1
[3] = test system: Phosphatidylinositol 4,5-bisphosphate 3-kinase catalytic subunit alpha isoform (Homo sapiens), P42336 [H1047R]; experiment: Inhibition of PI3Kalpha H1047R mutant in human HCT116 cells assessed as increase in PARP cleavage relative to LY294002; format: cell-based; conditions: HCT-116
How it was run: (§2)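 Apoptosis was assessed in HCT116-WT and HCT116-MUT cells, each treated with compound at a single concentration, by immunoblot for the 88 kDa cleaved PARP product. Blots were blocked in 5% milk/TBST, probed with primary antibody (1:1000) and peroxidase secondary (1:1000), and developed by ECL. Band areas were quantified by densitometry relative to LY294002.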

[4] = biological target: Phosphatidylinositol 4,5-bisphosphate 3-kinase catalytic subunit alpha isoform (Homo sapiens) (UniProt P42336); experiment: Inhibition of PI3Kalpha in human HCT116 cells assessed as increase in PARP cleavage relative to LY294002; format: cell-based; conditions: HCT-116; how it was run: as §2
[5] = test system: Phosphatidylinositol 4,5-bisphosphate 3-kinase catalytic subunit alpha isoform (Homo sapiens), P42336 [H1047R]; experiment: Inhibition of PI3Kalpha H1047R mutant in human HCT116 cells relative to LY294002; format: cell-based; conditions: HCT-116
How it was run: (§3)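 PI3K kinase activity was assayed in lysates of compound-treated HCT116-WT and HCT116-MUT cells, using a single compound concentration. Cells were washed with PBS, lysed, and the supernatants were collected by centrifugation for 15 min. Resulting band areas were quantified densitometrically relative to LY294002.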

[6] = biological target: Phosphatidylinositol 4,5-bisphosphate 3-kinase catalytic subunit alpha isoform (Homo sapiens) (UniProt P42336); experiment: Inhibition of PI3Kalpha in human HCT116 cells relative to LY294002; format: cell-based; conditions: HCT-116; how it was run: as §3
HCT-116 [7] = experiment: Growth inhibition of human HCT116 cells expressing PI3Kalpha H1047R mutant by MTT assay; format: functional, cell-based
How it was run: (§4)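 Growth of parental (WT) and H1047R-mutant HCT116 cells was measured by MTT assay, with absorbance read at 570 nm.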

HCT-116 [8] = experiment: Selectivity index, ratio of IC50 for human HCT116 cell to IC50 for PI3Kalpha H1047R mutant expressing human HCT116 cell; format: functional
HCT-116 [9] = experiment: Growth inhibition of human HCT116 cells by MTT assay; format: functional, cell-based; how it was run: as §4

Sequence of Phosphatidylinositol 4,5-bisphosphate 3-kinase catalytic subunit alpha isoform (Homo sapiens) (P42336 whole entry, canonical isoform): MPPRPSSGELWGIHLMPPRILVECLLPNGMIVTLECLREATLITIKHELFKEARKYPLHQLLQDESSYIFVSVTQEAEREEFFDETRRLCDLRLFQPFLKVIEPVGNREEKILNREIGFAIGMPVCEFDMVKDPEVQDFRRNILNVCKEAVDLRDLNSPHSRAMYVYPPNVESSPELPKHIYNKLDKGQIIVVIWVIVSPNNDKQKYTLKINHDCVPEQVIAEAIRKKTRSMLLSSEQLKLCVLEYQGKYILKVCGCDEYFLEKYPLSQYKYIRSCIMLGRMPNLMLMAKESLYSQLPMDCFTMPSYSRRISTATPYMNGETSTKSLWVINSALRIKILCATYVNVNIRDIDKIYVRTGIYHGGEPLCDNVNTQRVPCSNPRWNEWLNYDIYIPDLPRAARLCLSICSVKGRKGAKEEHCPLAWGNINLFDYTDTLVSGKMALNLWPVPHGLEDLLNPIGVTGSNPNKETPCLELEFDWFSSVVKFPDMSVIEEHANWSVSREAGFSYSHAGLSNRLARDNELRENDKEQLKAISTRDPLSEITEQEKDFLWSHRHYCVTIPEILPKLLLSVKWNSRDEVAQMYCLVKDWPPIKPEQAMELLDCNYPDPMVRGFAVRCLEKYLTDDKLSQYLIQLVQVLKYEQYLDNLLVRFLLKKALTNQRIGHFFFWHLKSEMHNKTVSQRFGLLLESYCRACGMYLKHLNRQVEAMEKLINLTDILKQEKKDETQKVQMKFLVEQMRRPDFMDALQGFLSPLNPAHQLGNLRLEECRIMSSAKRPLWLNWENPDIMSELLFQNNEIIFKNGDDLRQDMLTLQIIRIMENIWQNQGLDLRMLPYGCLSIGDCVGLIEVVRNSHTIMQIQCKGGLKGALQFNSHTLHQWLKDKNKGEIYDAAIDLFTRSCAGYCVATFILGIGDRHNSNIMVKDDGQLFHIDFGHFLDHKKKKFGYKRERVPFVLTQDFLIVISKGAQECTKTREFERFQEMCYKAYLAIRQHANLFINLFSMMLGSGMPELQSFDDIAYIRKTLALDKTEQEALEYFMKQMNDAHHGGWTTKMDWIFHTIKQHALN
Sequence of Phosphatidylinositol 4,5-bisphosphate 3-kinase catalytic subunit alpha isoform (Homo sapiens), P42336 [H1047R] (P42336 whole entry H1047R, canonical isoform): as the sequence (P42336 whole entry, canonical isoform) above, with H1047R counted along it

SMILES | fold change (FC) [1] | fold change (FC) [2] | fold change (FC) [3] | fold change (FC) [4] | fold change (FC) [5] | fold change (FC) [6] | IC50 (HCT-116 [7]) [µM] | IC50 (HCT-116 [9]) [µM] | Ratio IC50 (HCT-116 [8])
O=c1cc(N2CCOCC2)oc2c(-c3ccccc3)cccc12 | 0.41 | 0.01 |  |  |  |  |  |  | 
O=C(Nc1ccc(F)cc1)c1c(O)c2cc(F)ccc2[nH]c1=O | 0.86 | 0.95 | 1.37 | 1.01 | 0.59 | 0.65 | 6.9 | 15 | 2.2
Cn1c(=O)c(C(=O)Nc2ccccc2)c(O)c2ccccc21 |  |  |  |  |  |  | 100 | 110 | 
O=C(NCc1ccccc1)c1cc2ccccc2[nH]c1=O | 0.13 | 0.09 | 0.05 | 0.92 | 0.8 | 0.14 | 330 | 420 | 
O=C(NCc1ccccc1)c1cnc2ccccc2c1 | 0.3 | 1.59 | 0.06 | 0.81 | 0.87 | 0.7 | 120 | 65 | 
O=C(NCc1ccccc1)c1cnc2ccccc2c1O | 0.2 | 1 | 0.2 | 0.71 | 0.88 | 0.56 | 19 | 24 | 

More lines, main results first:

fold change (FC) [1] | fold change (FC) [2] | fold change (FC) [3] | fold change (FC) [4] | fold change (FC) [5] | fold change (FC) [6] | IC50 (HCT-116 [7]) [µM] | IC50 (HCT-116 [9]) [µM] | SMILES | Ratio IC50 (HCT-116 [8])
0.51 | 1.01 | 1.35 | 0.4 | 0.9 | 0.75 | 0.28 | 6.5 | O=C(Nc1cccc(F)c1)c1c(O)c2ccc(F)cc2[nH]c1=O | 23
0.44 | 1.66 | 3.9 | 0.01 | 0.64 | 0.82 | 6.3 | 64 | COc1ccc(NC(=O)c2c(O)c3cc(OC)ccc3[nH]c2=O)cc1 | 10
0.4 | 0.11 | 4.99 | 0.01 | 0.71 | 0.89 | 2.5 | 9.4 | O=C(Nc1ccccc1)c1c(O)nc2ccccc2c1O | 3.8
1.23 | 1.6 | 5.05 | 0.88 | 0.75 | 0.69 | 3.6 | 22 | O=C(Nc1ccccc1F)c1c(O)c2cccc(F)c2[nH]c1=O | 6
0.41 | 1.66 | 1.14 | 1 | 0.79 | 0.75 | 5.6 | 27 | Cc1ccc(NC(=O)c2c(O)c3cc(C)ccc3[nH]c2=O)cc1 | 4.8
